From publication PMC5949723 (Journal of Medicinal Chemistry, 2018)

What was measured:
[1] = target: T1, full length TbrPDEB1 (Trypanosoma brucei, UniProt Q8WQX9); assay: Phosphodiesterase activity assay; type: biochemical; settings: for Selectivity, hPDE4B1 (Ki)/TbrPDEB1 (Ki): ratio of Ki values
T1 sequence (Q8WQX9 1-930): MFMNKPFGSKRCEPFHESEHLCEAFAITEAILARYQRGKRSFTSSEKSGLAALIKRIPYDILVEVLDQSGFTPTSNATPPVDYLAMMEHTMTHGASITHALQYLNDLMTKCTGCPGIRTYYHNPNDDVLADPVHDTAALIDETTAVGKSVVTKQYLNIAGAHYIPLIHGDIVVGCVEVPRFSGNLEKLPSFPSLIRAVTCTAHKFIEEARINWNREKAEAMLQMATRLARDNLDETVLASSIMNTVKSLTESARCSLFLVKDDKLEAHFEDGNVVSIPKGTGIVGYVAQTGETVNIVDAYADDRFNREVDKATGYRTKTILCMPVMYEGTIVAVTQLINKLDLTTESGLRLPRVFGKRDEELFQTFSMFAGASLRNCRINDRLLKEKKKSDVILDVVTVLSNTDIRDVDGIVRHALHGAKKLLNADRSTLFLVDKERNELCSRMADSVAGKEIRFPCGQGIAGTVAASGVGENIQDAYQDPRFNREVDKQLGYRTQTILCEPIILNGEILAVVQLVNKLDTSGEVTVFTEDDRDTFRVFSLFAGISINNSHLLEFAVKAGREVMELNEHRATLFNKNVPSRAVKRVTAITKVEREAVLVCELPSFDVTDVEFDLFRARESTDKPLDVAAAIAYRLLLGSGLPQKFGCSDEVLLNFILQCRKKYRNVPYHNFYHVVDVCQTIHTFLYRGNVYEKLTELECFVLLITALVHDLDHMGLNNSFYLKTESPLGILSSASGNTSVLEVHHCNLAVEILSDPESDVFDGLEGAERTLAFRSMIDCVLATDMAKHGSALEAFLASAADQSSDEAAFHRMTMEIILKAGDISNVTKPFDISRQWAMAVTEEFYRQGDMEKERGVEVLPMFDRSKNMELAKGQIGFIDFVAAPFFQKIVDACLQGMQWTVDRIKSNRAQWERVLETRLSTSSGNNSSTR

[2] = target: T2, full length recombinant hPDE4B1 (Homo sapiens, UniProt Q07343); assay: Phosphodiesterase activity assay; type: biochemical
T2 sequence (Q07343 whole entry): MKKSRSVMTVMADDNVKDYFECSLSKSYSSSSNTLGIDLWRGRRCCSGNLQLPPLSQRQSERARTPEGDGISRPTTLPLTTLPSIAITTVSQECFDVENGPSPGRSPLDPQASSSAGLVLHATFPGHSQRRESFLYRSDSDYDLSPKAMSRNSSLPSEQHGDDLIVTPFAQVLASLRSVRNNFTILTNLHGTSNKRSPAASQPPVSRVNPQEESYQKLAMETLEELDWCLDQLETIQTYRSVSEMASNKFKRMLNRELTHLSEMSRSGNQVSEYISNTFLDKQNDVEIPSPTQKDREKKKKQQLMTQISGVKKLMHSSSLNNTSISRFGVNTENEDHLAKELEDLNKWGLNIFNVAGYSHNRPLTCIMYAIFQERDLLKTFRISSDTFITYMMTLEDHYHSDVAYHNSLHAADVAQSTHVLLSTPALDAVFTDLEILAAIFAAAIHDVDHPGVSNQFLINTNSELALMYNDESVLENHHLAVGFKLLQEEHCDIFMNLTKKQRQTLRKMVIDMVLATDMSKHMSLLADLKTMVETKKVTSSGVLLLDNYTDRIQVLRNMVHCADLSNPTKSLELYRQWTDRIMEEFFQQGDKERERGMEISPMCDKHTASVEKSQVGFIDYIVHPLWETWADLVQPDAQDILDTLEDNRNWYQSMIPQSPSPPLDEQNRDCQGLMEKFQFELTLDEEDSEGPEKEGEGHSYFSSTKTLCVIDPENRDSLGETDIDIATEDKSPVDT

[3] = system: intracellular cAMP levels in T. brucei; assay: Intracellular cAMP measurements in bloodstream form trypanosomes; type: cell-based, T. brucei Lister 427; settings: 5 h
In short: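 Log-phase bloodstream forms, HMI-9 with 10% heat-inactivated FBS, 37 °C, 5% CO2, set at 2 × 10^6 cells/mL. Dosed 5 h with test compound at 0.1, 0.33, 1, 3.3 or 10 μM (final), 0.3 μM PDE inhibitor positive control, 0.025 μM pentamidine, or no drug. 5 × 10^6 cells pelleted and lysed in 0.1 M HCl on ice 20 min; cAMP assayed in extracts in duplicate. Mean of four determinations ± SEM, Student's t-test, P < 0.05.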

[4] = system: T. brucei cellular PDE activity; settings: cited from earlier work
[5] = target: T1, full length TbrPDEB1; settings: established hPDE4 inhibitors; cited from earlier work
[6] = system: T. brucei; settings: cited from earlier work
[7] = system: T. brucei bloodstream forms; assay: Microscopy and DAPI staining; type: cell-based; settings: 10 μM
In short: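 Lister 427 bloodstream forms in HMI-9 with 10% heat-inactivated FBS, 37 °C, 5% CO2, seeded at 2 × 10^5 cells/mL with 10 μM test compound. Sampled at 0, 6, 12 and 24 h, pelleted at 4 °C, washed in PBS pH 7.4 and spread on slides. DAPI-stained; brightfield and fluorescence imaging scored nuclear and kinetoplast division, cytokinesis and morphology.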

[8] = system: hPDE4 subtypes; settings: read-out: hPDE4 subtypes IC50; cited from earlier work
[9] = target: T2, full length recombinant hPDE4B1; settings: read-out: hPDE4B1 IC50; cited from earlier work

Compound: COc1ccc(C2=NN(C(C)C)C(=O)C3CC=CCC23)cc1-c1ccc(C(=O)N2CCC[C@@H]2C(N)=O)cc1 (mixture of isomers) [compound 24, (R)-1-(5′-(cis-3-Isopropyl-4-oxo-3,4,4a,5,8,8a-hexahydrophthalazin-1-yl)-2′-methoxy-[1,1′-biphenyl]-4-carbonyl)pyrrolidine-2-carboxamide]
- selectivity for TbrPDEB1 over hPDE4B1 [1]: more than 10 fold
- Selectivity, hPDE4B1 (Ki)/TbrPDEB1 (Ki) [1]: 18
- Ki [2]: 10000 nM

Compound: N=C(N)c1ccc(OCCCCCOc2ccc(C(=N)N)cc2)cc1 [pentamidine, reference compound]
- effect on intracellular cAMP level ([3]; negative control, 0.025 μM, versus untreated parasites): not statistically different from untreated parasites

Compound: COc1ccc(C2=NN(C3CCCCCC3)C(=O)C3CC=CCC23)cc1-c1ccc(C(=O)N2CC[C@@H](O)C2)cc1 (mixture of isomers) [compound 21, cis-2-Cycloheptyl-4-(4′-((R)-3-hydroxy-pyrrolidine-1-carbonyl)-6-methoxy-[1,1′-biphenyl]-3-yl)-4a,5,8,8a-tetrahydrophthalazin-1(2H)-one]
- Selectivity, hPDE4B1 (Ki)/TbrPDEB1 (Ki) [1]: 9

Compound: COc1ccc(C2=NN(C3CCCCCC3)C(=O)C3CC=CCC23)cc1-c1ccc(C(=O)N2CCC[C@@H]2C(N)=O)cc1 (mixture of isomers) [compound 23, (R)-1-(5′-(cis-3-Cycloheptyl-4-oxo-3,4,4a,5,8,8a-hexahydrophthalazin-1-yl)-2′-methoxy-[1,1′-biphenyl]-4-carbonyl)pyrrolidine-2-carboxamide]
- selectivity for TbrPDEB1 over hPDE4B1 [1]: more than 10 fold

Compound: COc1ccc(C2=NN(C3CCCCCC3)C(=O)[C@@H]3CC=CC[C@H]23)cc1-c1ccc(C(=O)NCC(=O)NCCO)cc1 (relative stereo) [compound 16, 5′-(cis-3-Cycloheptyl-4-oxo-3,4,4a,5,8,8a-hexahydrophthalazin-1-yl)-N-(2-((2-hydroxyethyl)amino)-2-oxoethyl)-2′-methoxy-[1,1′-biphenyl]-4-carboxamide]
- selectivity for TbrPDEB1 over hPDE4B1 [1]: ~8 fold

Compound: COc1ccc(C2=NN(C3CCCCCC3)C(=O)[C@H]3CC=CC[C@@H]23)cc1-c1ccc(C(=O)NCC(N)=O)cc1 [8a, N-(2-Amino-2-oxoethyl)-5′-((4aS,8aR)-3-cycloheptyl-4-oxo-3,4,4a,5,8,8a-hexahydrophthalazin-1-yl)-2′-methoxy-[1,1′-biphenyl]-4-carboxamide]
- fold less potent against TbrPDEB1 than optical isomer 8b ([1]; 8a versus 8b): 100 fold

Compound: COc1ccc(C2=NN(C(C)C)C(=O)C3CC=CCC23)cc1-c1ccc(C(=O)N2CC[C@@H](O)C2)cc1 (mixture of isomers) [compound 22, cis-4-(4′-((R)-3-Hydroxypyrrolidine-1-carbonyl)-6-methoxy-[1,1′-biphenyl]-3-yl)-2-isopropyl-4a,5,8,8a-tetrahydrophthalazin-1(2H)-one]
- Ki [1]: 200 nM
- Selectivity, hPDE4B1 (Ki)/TbrPDEB1 (Ki) [1]: 15
- Ki [2]: 3160 nM

Compound: COc1ccc(C2CNC(=O)C2)cc1OC1CCCC1 (stereo not drawn) [rolipram]
- inhibition of T. brucei cellular PDE activity [4]: do not inhibit
- inhibition of the enzyme TbrPDEB1 [5]: do not inhibit
- killing of the parasite [6]: do not kill the parasite

Compound: COc1ccc(C2=NN(C3CCCCCC3)C(=O)[C@@H]3CC=CC[C@H]23)cc1-c1ccc(C(=O)NCC(N)=O)cc1 (relative stereo) [compound 8, N-(2-Amino-2-oxoethyl)-5′-(cis-3-cycloheptyl-4-oxo-3,4,4a,5,8,8a-hexahydrophthalazin-1-yl)-2′-methoxy-[1,1′-biphenyl]-4-carboxamide]
- effect on intracellular cAMP level ([3]; 100 nM, P < 0.05): small but significant effect
- effect on intracellular cAMP level ([3]; 10 μM, P < 0.001): strong increase of cAMP level
- Ki [1]: 100 nM
- cellular phenotype by fluorescence microscopy ([7]; 6 h): defect in cytokinesis
- cellular phenotype by fluorescence microscopy ([7]; 12 h): rounded cells with multiple flagella, some of them detached, and at least 4 nuclei
- cellular phenotype by fluorescence microscopy ([7]; 24 h): only a few live cells could be detected, all of which were severely misshapen
- Ki [2]: 1000 nM

Compound: CCOC(=O)c1cnc2c(cnn2CC)c1NN=C(C)C [etazolate]
- inhibition of T. brucei cellular PDE activity [4]: do not inhibit
- inhibition of the enzyme TbrPDEB1 [5]: do not inhibit
- killing of the parasite [6]: do not kill the parasite

Compound: COc1ccc(C2=NN(C3CCCCCC3)C(=O)[C@@H]3CC=CC[C@H]23)cc1OCCCCOc1ccc(-c2nnn[nH]2)cc1 [compound 1]
- effect on intracellular cAMP level ([3]; positive control 0.3 μM, compared with 10 μM of 8): equally effective
- IC50 [8]: < 1 nM
- IC50 [9]: 0.6 nM
